pIC50: −log10 of the molar value. Activity calls are given as the source filed them. The calls are words filed in the database; no cut-off is given here.
Assays:
[1] = biological target: T1, Fatty-acid amide hydrolase 1 (Rattus norvegicus) (UniProt P97612); test: Inhibition of rat recombinant His/GST-tagged FAAH expressed in Escherichia coli cells at 1 uM using AAMCA as substrate incubated for 15 mins followed by substrate addition and measured after every 20 mins for 4 hrs by fluorescence based assay relative to control
T1 sequence (whole entry): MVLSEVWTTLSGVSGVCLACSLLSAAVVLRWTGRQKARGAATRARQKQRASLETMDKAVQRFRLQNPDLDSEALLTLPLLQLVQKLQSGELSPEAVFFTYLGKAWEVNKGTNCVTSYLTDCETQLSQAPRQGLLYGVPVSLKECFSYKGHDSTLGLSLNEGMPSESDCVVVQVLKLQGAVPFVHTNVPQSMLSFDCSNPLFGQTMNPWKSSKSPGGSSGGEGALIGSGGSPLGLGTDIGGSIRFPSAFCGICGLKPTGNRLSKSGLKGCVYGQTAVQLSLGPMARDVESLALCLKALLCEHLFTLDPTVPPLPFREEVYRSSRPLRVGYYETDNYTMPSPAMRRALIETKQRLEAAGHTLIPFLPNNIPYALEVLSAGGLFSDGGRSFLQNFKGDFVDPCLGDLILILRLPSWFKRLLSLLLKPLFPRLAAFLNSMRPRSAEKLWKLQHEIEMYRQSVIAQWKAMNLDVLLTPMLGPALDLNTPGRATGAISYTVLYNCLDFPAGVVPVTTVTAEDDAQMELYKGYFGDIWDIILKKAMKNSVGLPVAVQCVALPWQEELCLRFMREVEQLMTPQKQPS
In short: (§1)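 Fluorescent FAAH assay with arachidonoyl 7-amino-4-methylcoumarin amide as substrate; compound tested at a single concentration of 1 µM; percent inhibition reported.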

[2] = biological target: Cannabinoid receptor 1 (Rattus norvegicus) (UniProt P20272); test: Displacement of [3H]CP55940 from CB1 receptor in rat brain by competition-equilibrium binding analysis; type: tissue-based
In short: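 Rat brain membranes as CB1 source; competition-equilibrium binding against [3H]CP-55,940.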
Target sequence in this assay (P20272 whole entry): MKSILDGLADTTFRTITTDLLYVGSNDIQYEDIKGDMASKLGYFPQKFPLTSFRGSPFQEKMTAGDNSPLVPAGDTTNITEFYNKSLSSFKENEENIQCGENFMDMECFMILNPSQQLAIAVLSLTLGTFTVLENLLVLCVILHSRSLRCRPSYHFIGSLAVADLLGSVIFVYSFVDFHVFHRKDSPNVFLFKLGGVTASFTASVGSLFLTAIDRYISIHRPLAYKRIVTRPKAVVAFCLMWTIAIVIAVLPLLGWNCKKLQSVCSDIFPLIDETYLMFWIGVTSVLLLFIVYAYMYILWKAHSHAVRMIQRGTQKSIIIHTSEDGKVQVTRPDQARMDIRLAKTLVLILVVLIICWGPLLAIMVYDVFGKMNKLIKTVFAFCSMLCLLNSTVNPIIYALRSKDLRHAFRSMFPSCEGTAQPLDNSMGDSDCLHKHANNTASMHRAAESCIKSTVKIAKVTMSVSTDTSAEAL

[3] = biological target: Cannabinoid receptor 2 (Mus musculus) (UniProt P47936); test: Displacement of [3H]CP55940 from mouse CB2 receptor expressed in HEK293 cells by competition-equilibrium binding analysis; type: cell-based
In short: (§2)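 HEK293 cell membranes expressing mouse or human CB2; competition-equilibrium binding against [3H]CP-55,940.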

[4] = biological target: Cannabinoid receptor 2 (Homo sapiens) (UniProt P34972); test: Displacement of [3H]CP55940 from human CB2 receptor expressed in HEK293 cells by competition-equilibrium binding analysis; type: cell-based; in short: as §2
[5] = biological target: Cannabinoid receptor 1 (Rattus norvegicus) (UniProt P20272); test: Displacement of [3H]CP55940 from CB1 receptor in rat brain by competition-equilibrium binding analysis
Target sequence in this assay (P20272 whole entry, looked up): as the sequence (P20272 whole entry) above

Monoglyceride lipase = biological target: T2, Monoglyceride lipase (Homo sapiens, UniProt Q99685); test: Inhibition of human recombinant His-tagged MGL expressed in Escherichia coli BL21 DE3 cells using AHMMCE as substrate preincubated with enzyme for 15 mins followed by substrate addition and measured after every 15 mins for 3 hrs by fluorescence based assay
T2 sequence (Q99685 whole entry): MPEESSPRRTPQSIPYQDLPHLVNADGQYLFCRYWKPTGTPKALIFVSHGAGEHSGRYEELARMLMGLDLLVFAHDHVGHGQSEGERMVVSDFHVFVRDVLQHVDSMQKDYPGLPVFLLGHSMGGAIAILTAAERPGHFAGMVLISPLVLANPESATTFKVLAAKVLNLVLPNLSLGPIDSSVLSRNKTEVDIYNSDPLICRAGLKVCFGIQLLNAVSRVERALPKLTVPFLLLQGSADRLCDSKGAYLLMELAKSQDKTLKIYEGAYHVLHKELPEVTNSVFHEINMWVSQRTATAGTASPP
In short: (§3)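 Fluorescent enzyme assay in throughput format. Human recombinant FAAH or purified rat FAAH used arachidonoyl 7-amino-4-methylcoumarin amide as substrate; human recombinant MGL was run by a similar fluorometric procedure.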

[6] = biological target: T3, Fatty-acid amide hydrolase 1 (Homo sapiens) (UniProt O00519); test: Inhibition of human recombinant MBP-tagged FAAH expressed in Escherichia coli cells at 1 uM using AAMCA as substrate incubated for 15 mins followed by substrate addition and measured after every 20 mins for 4 hrs by fluorescence based assay relative to control; in short: as §1
T3 sequence (whole entry): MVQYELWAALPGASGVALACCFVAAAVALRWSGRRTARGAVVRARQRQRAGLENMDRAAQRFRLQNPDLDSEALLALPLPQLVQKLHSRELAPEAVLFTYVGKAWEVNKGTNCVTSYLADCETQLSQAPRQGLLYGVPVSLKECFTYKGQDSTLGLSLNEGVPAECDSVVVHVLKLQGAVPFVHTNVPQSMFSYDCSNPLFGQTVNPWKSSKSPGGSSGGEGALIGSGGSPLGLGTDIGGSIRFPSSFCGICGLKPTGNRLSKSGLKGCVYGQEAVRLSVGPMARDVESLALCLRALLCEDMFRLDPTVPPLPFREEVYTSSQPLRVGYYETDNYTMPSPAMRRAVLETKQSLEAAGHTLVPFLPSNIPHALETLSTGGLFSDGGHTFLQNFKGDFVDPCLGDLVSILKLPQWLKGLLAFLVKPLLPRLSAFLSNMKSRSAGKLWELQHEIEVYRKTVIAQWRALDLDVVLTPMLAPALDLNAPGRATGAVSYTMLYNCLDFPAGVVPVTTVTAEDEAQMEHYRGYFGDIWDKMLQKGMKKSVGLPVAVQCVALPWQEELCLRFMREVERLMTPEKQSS

Homo sapiens [7] = species: Homo sapiens; test: Selectivity ratio of IC50 for human recombinant His-tagged MGL expressed in Escherichia coli BL21 DE3 cells to IC50 for human recombinant MBP-tagged FAAH expressed in Escherichia coli cells by fluorescence based assay
Homo sapiens [8] = species: Homo sapiens; test: Selectivity ratio of IC50 for human full length ABHD6 expressed in Escherichia coli cells to IC50 for human recombinant MBP-tagged FAAH expressed in Escherichia coli cells by fluorescence based assay
[9] = Selectivity ratio of IC50 for human recombinant His-tagged MGL expressed in Escherichia coli BL21 DE3 cells to IC50 for rat recombinant His/GST-tagged FAAH expressed in Escherichia coli cells by fluorescence based assay
[10] = Selectivity ratio of IC50 for human full length ABHD6 expressed in Escherichia coli cells to IC50 for rat recombinant His/GST-tagged FAAH expressed in Escherichia coli cells by fluorescence based assay
[11] = biological target: T4, Fatty-acid amide hydrolase 1 (Rattus norvegicus, UniProt P97612); test: Inhibition of rat recombinant His/GST-tagged FAAH expressed in Escherichia coli cells using AAMCA as substrate incubated for 15 mins followed by substrate addition and measured after every 20 mins for 4 hrs by fluorescence based assay; in short: as §3
T4 sequence (P97612 whole entry): T1 sequence (whole entry)

[12] = biological target: T5, Fatty-acid amide hydrolase 1 (Homo sapiens, UniProt O00519); test: Inhibition of human recombinant MBP-tagged FAAH expressed in Escherichia coli cells using AAMCA as substrate incubated for 15 mins followed by substrate addition and measured after every 20 mins for 4 hrs by fluorescence based assay; in short: as §3
T5 sequence (O00519 whole entry): T3 sequence (whole entry)

[13] = Stability in human liver microsomes assessed as half life; type: ADME, Microsome
In short: (§4)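 Stability assessed as half-life in human, rat and mouse plasma and gastric fluid, and in human, rat and mouse liver microsomal preparations.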

[14] = Stability in rat liver microsomes assessed as half life; type: ADME, Microsome; in short: as §4
[15] = Stability in mouse liver microsomes assessed as half life; type: ADME, Microsome; in short: as §4
[16] = Stability in human plasma assessed as half life; type: ADME, cell-free; in short: as §4
[17] = Stability in rat plasma assessed as half life; type: ADME, cell-free; in short: as §4
[18] = Stability in mouse plasma assessed as half life; type: ADME, cell-free; in short: as §4
[19] = Stability in human gastric fluid assessed as half life; type: ADME, tissue-based, Gastric juice; in short: as §4
[20] = Stability in rat gastric fluid assessed as half life; type: ADME, tissue-based, Gastric juice; in short: as §4
[21] = Stability in mouse gastric fluid assessed as half life; type: ADME, tissue-based, Gastric juice; in short: as §4

Chain of Cannabinoid receptor 2 (Homo sapiens) (P34972 whole entry): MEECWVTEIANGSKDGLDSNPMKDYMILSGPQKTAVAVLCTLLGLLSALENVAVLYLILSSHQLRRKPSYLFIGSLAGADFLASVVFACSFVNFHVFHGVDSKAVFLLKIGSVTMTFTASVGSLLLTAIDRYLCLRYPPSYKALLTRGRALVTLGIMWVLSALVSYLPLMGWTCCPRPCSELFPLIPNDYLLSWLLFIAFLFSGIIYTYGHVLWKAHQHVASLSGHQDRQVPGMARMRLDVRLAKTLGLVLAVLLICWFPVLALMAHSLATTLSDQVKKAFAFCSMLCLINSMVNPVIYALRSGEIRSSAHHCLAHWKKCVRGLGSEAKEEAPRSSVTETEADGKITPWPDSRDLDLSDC
Chain of Cannabinoid receptor 2 (Mus musculus) (P47936 whole entry): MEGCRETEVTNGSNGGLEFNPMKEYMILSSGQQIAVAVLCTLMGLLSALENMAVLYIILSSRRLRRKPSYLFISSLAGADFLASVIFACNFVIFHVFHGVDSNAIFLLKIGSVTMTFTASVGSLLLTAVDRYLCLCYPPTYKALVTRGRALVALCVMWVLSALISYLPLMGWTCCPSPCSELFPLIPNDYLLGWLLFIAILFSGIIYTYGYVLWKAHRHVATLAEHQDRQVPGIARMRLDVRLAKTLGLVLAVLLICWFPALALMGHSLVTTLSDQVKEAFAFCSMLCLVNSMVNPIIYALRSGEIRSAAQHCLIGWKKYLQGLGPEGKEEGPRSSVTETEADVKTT

Structure (SMILES) | inhibition [1] | Activity [2] | Activity [3] | Activity [4] | Activity [5] | pIC50 (Monoglyceride lipase) | inhibition [6] | Ratio IC50 (Homo sapiens [7]) | Ratio IC50 (Homo sapiens [8]) | Ratio IC50 [9] | Ratio IC50 [10] | pIC50 [11] | pIC50 [12] | half-life [13] [min] | half-life [14] [min] | half-life [15] [min] | half-life [16] [min] | half-life [17] [min] | half-life [18] [min] | half-life [19] [min] | further results
O=C(Oc1cccc(N2CCS(=O)(=O)CC2)c1)N1CCN(c2ccc(F)cc2)CC12CC2 | 54% | inactive | inactive | inactive | inactive | – | – | – | – | – | – | – | – | – | – | – | – | – | – | – | –
O=C(Oc1cccc(N2CCS(=O)(=O)CC2)c1)N1CCN(c2ccnnc2)CC1 | inactive | inactive | inactive | inactive | inactive | < 6.00 | inactive | > 1000 | > 1000 | > 1000 | > 1000 | – | – | – | – | – | – | – | – | – | –
C[C@H]1CN(c2ccccc2)CCN1C(=O)Oc1cccc(N2CCS(=O)(=O)CC2)c1 | inactive | inactive | inactive | inactive | inactive | – | inactive | – | – | – | – | – | – | – | – | – | – | – | – | – | –
O=C(Oc1cccc(N2CCS(=O)(=O)CC2)c1)N1C[C@@H]2C[C@H]1CN2c1ccc(F)cc1 | – | inactive | inactive | inactive | inactive | < 6.00 | 67% | > 1000 | > 1000 | > 1000 | > 1000 | 6.47 | – | – | – | – | – | – | – | – | –
O=C(Oc1cccc(N2CCS(=O)(=O)CC2)c1)N1CCN(Cc2cccc(Oc3ccccc3)c2)CC1 | – | inactive | inactive | inactive | inactive | < 6.00 | – | > 1000 | > 1000 | > 1000 | > 1000 | 8.66 | 8.64 | 15 to 25 | 15 to 25 | 15 to 25 | > 60 | > 60 | > 60 | > 60 | half-life [20]: > 60 min; half-life [21]: > 60 min
C[C@@H]1CN(C(=O)Oc2cccc(N3CCS(=O)(=O)CC3)c2)[C@@H](C)CN1c1ccc(F)cc1 | 35% | inactive | inactive | inactive | inactive | – | – | – | – | – | – | – | – | – | – | – | – | – | – | – | –
CN1CCN(c2cccc(OC(=O)N3CCC(c4ccc(F)cc4)CC3)c2)CC1 | – | inactive | inactive | inactive | inactive | < 6.00 | – | > 1000 | > 1000 | > 1000 | > 1000 | 8.03 | 7.48 | 15 to 25 | 15 to 25 | 15 to 25 | > 60 | > 60 | > 60 | > 60 | half-life [20]: > 60 min; half-life [21]: > 60 min
N#Cc1ccc(C2CCN(C(=O)Oc3cccc(N4CCS(=O)(=O)CC4)c3)CC2)cc1 | – | inactive | inactive | inactive | inactive | < 6.00 | – | > 1000 | > 1000 | > 1000 | > 1000 | 8.00 | 7.64 | 15 to 25 | 15 to 25 | 15 to 25 | > 60 | > 60 | > 60 | > 60 | half-life [20]: > 60 min; half-life [21]: > 60 min
COc1ccc(N2CCN(C(=O)Oc3cccc(N4CCS(=O)(=O)CC4)c3)[C@@H](C(C)C)C2)cc1 | inactive | inactive | inactive | inactive | inactive | – | inactive | – | – | – | – | – | – | – | – | – | – | – | – | – | –
O=C(Oc1cccc(N2CCS(=O)(=O)CC2)c1)N1CCC2(CC1)COC2 | inactive | inactive | inactive | inactive | inactive | < 6.00 | inactive | > 1000 | > 1000 | > 1000 | > 1000 | – | – | – | – | – | – | – | – | – | –
C[C@@H]1CN(c2ccccc2)CCN1C(=O)Oc1cccc(N2CCS(=O)(=O)CC2)c1 | – | inactive | inactive | inactive | inactive | < 6.00 | – | > 1000 | > 1000 | > 1000 | > 1000 | 8.24 | 7.75 | 15 to 25 | 15 to 25 | 15 to 25 | > 60 | > 60 | > 60 | > 60 | half-life [20]: > 60 min; half-life [21]: > 60 min

From ChEMBL document CHEMBL4359929, “Piperidine and piperazine inhibitors of fatty acid amide hydrolase targeting excitotoxic pathology” (Bioorg Med Chem, 2019)
